Results from paper PMC5352984 (Journal of medicinal chemistry, 2017).

Key:
G9a = target: T1, G9a (Homo sapiens, UniProt Q96KQ7); assay: G9a scintillation proximity methyltransferase assay; type: biochemical; details: ratio of IC50 versus compound 14
T1 sequence (Q96KQ7 1-1210): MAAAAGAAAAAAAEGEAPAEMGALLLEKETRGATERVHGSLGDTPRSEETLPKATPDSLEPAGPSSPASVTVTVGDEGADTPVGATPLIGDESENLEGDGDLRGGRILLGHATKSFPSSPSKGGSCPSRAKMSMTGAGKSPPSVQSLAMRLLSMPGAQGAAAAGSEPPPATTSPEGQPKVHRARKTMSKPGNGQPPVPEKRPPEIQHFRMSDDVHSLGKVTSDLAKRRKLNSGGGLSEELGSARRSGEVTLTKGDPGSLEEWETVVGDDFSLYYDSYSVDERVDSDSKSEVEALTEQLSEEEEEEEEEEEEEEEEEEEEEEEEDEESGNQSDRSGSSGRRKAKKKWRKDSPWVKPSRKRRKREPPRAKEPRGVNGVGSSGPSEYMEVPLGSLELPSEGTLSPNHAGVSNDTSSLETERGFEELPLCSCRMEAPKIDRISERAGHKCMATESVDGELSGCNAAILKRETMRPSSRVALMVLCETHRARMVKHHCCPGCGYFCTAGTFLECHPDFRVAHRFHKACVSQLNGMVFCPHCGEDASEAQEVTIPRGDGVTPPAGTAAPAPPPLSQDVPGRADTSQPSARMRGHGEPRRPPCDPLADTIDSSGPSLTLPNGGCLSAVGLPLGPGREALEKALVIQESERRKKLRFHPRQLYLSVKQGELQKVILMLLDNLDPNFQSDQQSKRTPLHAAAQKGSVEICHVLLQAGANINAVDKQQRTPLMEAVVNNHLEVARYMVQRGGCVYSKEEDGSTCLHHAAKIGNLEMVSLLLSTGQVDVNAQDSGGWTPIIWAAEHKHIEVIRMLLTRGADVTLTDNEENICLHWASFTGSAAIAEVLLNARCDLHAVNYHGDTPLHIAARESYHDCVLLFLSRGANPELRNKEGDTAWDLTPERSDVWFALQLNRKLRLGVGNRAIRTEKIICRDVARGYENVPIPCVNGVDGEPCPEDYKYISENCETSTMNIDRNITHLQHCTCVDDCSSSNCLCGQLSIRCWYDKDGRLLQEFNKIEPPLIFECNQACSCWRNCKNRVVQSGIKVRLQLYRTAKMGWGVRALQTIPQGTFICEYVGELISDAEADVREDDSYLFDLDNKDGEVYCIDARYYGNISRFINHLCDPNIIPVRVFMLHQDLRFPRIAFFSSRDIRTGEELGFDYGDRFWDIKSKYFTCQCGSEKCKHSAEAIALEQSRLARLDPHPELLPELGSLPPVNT

[1] = tested on: 29 PKMTs, PRMTs, DNMTs, and RNMTs; assay: Selectivity assays against a methyltransferase panel; type: biochemical
Outline: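 Quenched with 7.5 M guanidine HCl, diluted in 20 mM Tris pH 8.0, FlashPlate counted after 1 h. DOT1L, ASH1L, DNMT3A/3L, DNMT3B/3L: 1 h RT, TCA filter capture, washes, scintillation count. No-compound = 100%, no-enzyme = 0%.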

GLP = details: cited from earlier work

In the case of `COc1cc2nc(N3CCCN(C)CC3)nc(NC3CCN(C)CC3)c2cc1OC` [Compound 15, 6,7-Dimethoxy-2-(4-methyl-1,4-diazepan-1-yl)-N-(1-methylpiperidin-4-yl)quinazolin-4-amine], the “potency increase for G9a compared with 14” value (G9a) is reported as 21 fold.

With `CCCCCCNc1nc(NC2CCN(C)CC2)c2cc(OC)c(OC)cc2n1` [Compound 18, N^2-Hexyl-6,7-dimethoxy-N^4-(1-methylpiperidin-4-yl)quinazoline-2,4-diamine] the “inhibition of 29 methyltransferases” value ([1]; compound at 1 μM) was “did not inhibit”.

For `COc1cc2nc(N3CCCN(C)CC3)nc(NC3CCN(Cc4ccccc4)CC3)c2cc1OC` [Compound 1], the “selectivity for GLP over G9a” value (GLP) is given as 3–5 fold.

For `COc1cc2nc(N3CCOCC3)nc(NC3CCN(C)CC3)c2cc1OC` [Compound 4, 6,7-Dimethoxy-N-(1-methylpiperidin-4-yl)-2-morpholinoquinazolin-4-amine], the “inhibition of 29 methyltransferases” value ([1]; compound at 10 μM) was “did not inhibit”.
